Data: ChEMBL document CHEMBL4706687, “Synthesis and Pharmacological Evaluation of Novel Non-nucleotide Purine Derivatives as P2X7 Antagonists for the Treatment of Neuroinflammation” (J Med Chem, 2021)
Activity calls are given as the source filed them. No cut-off for these calls is given here.

Assays:
[1] = target: T1, P2X purinoceptor 1 (Rattus norvegicus) (UniProt P47824); assay: Antagonist activity at rat P2X1 receptor expressed in Xenopus laevis oocytes assessed as reduction in ATP-induced channel currents at 100 uM by TEVC electrophysiology assay relative to control; type: cell-based; conditions: Oocyte
T1 sequence (whole entry): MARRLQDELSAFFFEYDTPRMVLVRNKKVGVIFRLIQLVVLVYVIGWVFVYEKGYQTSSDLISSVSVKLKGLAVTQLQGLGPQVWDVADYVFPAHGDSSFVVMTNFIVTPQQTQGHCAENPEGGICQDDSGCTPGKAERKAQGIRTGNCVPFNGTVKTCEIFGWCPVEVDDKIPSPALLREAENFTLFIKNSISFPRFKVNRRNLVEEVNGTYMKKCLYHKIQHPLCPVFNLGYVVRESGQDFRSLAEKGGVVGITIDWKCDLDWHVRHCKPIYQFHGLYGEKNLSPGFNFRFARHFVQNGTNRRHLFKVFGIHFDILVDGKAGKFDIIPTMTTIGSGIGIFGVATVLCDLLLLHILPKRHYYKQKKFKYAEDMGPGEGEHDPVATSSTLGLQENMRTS
Procedure, shortened: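 Two-electrode voltage clamp at −70 mV in low divalent-cation solution, oocytes incubated 1–2 days at 16–18 °C after 50 nL cRNA injection: rP2X1 and rP2X4 at 0.5 mg/mL, rP2X2 0.1 mg/mL, rP2X7 25 μg/mL. ATP 10 μM for rP2X1 and rP2X2, 30 μM for rP2X4 and rP2X7. Compound applied 3 min without perfusion. Currents normalized to control; three oocytes from two frogs.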

[2] = target: T2, P2X purinoceptor 7 (Homo sapiens) (UniProt Q99572); assay: Antagonist activity at human P2X7 receptor expressed in HEK293 cells assessed as reduction in benzoyl-ATP-induced YO-PRO-1 dye uptake at 10 uM pre-incubated for 20 mins before YO-PRO-1 addition and measured after 25 mins by fluorescence plate reader analysis relative to control; type: cell-based; conditions: filed as antagonist, time 45.0 min
T2 sequence (whole entry): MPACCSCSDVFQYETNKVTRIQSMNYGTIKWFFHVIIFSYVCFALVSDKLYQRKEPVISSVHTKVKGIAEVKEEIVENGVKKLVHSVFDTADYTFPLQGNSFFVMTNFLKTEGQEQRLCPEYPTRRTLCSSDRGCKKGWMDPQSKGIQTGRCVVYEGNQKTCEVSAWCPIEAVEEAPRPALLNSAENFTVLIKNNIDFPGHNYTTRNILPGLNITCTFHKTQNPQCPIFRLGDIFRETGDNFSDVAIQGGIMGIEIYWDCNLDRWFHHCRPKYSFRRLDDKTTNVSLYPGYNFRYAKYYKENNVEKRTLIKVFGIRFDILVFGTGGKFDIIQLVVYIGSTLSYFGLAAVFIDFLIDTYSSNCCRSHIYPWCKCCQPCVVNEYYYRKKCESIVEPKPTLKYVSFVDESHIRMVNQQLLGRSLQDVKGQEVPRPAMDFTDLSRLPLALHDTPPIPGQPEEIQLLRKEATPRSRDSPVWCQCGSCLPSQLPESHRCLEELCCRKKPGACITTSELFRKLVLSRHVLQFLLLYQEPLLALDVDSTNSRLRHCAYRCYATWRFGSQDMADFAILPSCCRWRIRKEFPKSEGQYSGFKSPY
Procedure, shortened: (§1)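 Stably transfected hP2X7-HEK293 cells, 48 h after seeding, in Mg²⁺-free Krebs-HEPES (0.2 mM CaCl₂, pH 7.4). Compound preincubation 20 min, then YO-PRO-1 2 μM, then BzATP 30 μM. Fluorescence at 485/520 nm read for 25 min. Each well normalized to Fmax (0.5% Triton X-100) and Fmin (2 M MnCl₂): F = (Fx − F0)/(Fmax − Fmin). Triplicates from three cultures. IC50 is the concentration halving BzATP-induced uptake.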

[3] = system: Peritoneal macrophage; assay: Inhibition of Il-1beta production in LPS-stimulated C57BL/6 mouse peritoneal macrophages pre-incubated for 15 mins followed by ATP addition for 30 mins by ELISA method; type: functional, tissue-based; conditions: time 45.0 min
Procedure, shortened: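 Thioglycolate-elicited peritoneal macrophages from 6–8-week male C57BL/6 mice, 3 × 10⁵ cells/well. Primed 4 h with LPS 1 μg/mL (E. coli 026:B6), then serum-free DMEM with compound for 15 min, then ATP for 30 min. Supernatant IL-1β measured by ELISA, expressed as percent of ATP-only control. Triplicates from three mice.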

[4] = target: T2, P2X purinoceptor 7 (Homo sapiens); assay: Antagonist activity at human P2X7 receptor expressed in Xenopus laevis oocytes assessed as reduction in ATP-induced channel currents at 100 uM by TEVC electrophysiology assay relative to control; type: cell-based; conditions: Oocyte, filed as antagonist
Procedure, shortened: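 Oocytes injected with 50 nL His-tagged hP2X7 cRNA (0.5 mg/mL), kept 1–2 days at 16–18 °C. Recorded in low divalent-cation solution (90 mM NaCl, 0.5 mM CaCl₂, 5 mM HEPES) at −70 mV. ATP 300 μM for 2 s after 3 min static compound incubation. Current normalized to control amplitude. Triplicates from three oocytes, two frogs.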

[5] = target: T3, P2X purinoceptor 7 (Homo sapiens, UniProt Q99572); assay: Antagonist activity at human P2X7 receptor expressed in HEK293 cells assessed as reduction in benzoyl-ATP-induced YO-PRO-1 dye uptake pre-incubated for 20 mins before YO-PRO-1 addition and measured after 25 mins by fluorescence plate reader analysis relative to control; type: cell-based; procedure, shortened: as §1
T3 sequence (Q99572 whole entry): T2 sequence (whole entry)

inhibition [1]: inactive | inhibition [2]: 63% | inhibition [4]: 47% | IC50 [5]: 9 µM
SMILES: O=C(Cn1cnc2c(Cl)ncnc21)c1ccc(Cl)cc1Cl
inhibition [3]: Dose-dependent effect
